Calls of active or inactive are those of the source.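 Rule for the calls: active = inhibition of 30% or more at any tested concentration; inactive = the rest.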
Each molecule was assayed against Aspartyl aminopeptidase (Homo sapiens) (UniProt Q9ULA0) (assay: human M18 aspartyl aminopeptidase inhibitors, dose response, counter-screen for PfM18AAP inhibitor project, biochemical, QFRET fluorogenic readout, recombinant enzyme (AID 588696)). Details: recombinant hM18AAP, H-Glu-NHMec fluorogenic cleavage.
In short: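 Material – recombinant human hM18AAP enzyme · Buffer or medium – pH 7.5 Tris-HCl, 50 mM, plus 2 mM CoCl2, 2% DMSO · Also added – 0.1 mM H-Glu-NHMec substrate · Times – enzyme reaction for 90 min at room temperature · Signal – fluorescence at 370/460 nm · Measure – % inhibition and fitted IC50 · Control set – no-enzyme background wells as low-signal control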

IC50	SMILES
41.4 µM	Oc1ccc(CCNC(c2ccccc2)c2ccccc2)cc1O
27.9 µM	Oc1ccc(-c2csc(Cc3cc4ccccc4[nH]3)n2)cc1O
34 µM	Oc1ccc(CCNc2ccc3ccccc3c2)cc1O
30.4 µM	Oc1ccc(CCNc2cccc3ccccc23)cc1O
52.3 µM	Cc1nc(NCCc2ccc(O)c(O)c2)c2c3c(sc2n1)CCC3
73 µM	Cc1c(-c2ccccc2)[nH]c(-c2ccc(O)c(O)c2)[n+]1O
26.6 µM	Cc1ccc(-c2nc(-c3ccc(O)c(O)c3)cs2)cc1
21.5 µM	CCOc1cccc(-c2nc(-c3ccc(O)c(O)c3)cs2)c1
43.5 µM	Nc1cc(C(=O)c2ccccc2)ccc1O
53.4 µM	Oc1ccc(CCNc2cncc3ccccc23)cc1O
31.1 µM	CN(CCc1ccc(O)c(O)c1)c1ccnc2ccccc12
45.8 µM	O=C1OCCN1CCc1nc(-c2ccc(O)c(O)c2)cs1
33.1 µM	CC(C)(C)C(=O)OCc1nc(-c2ccc(O)c(O)c2)cs1
46.1 µM	O=S1(=O)c2ccccc2-c2cc(-c3nc(-c4ccc(O)c(O)c4)[nH]c3-c3ccccc3)ccc21

Further lines, the molecule ahead of its results:

SMILES	IC50
COc1ccc2c(c1)C(=O)C(N)CC2 (centres undefined)	99.8 µM
CCC(C)c1ccc(N)c(O)c1 (centres undefined)	44.6 µM
O=C1c2ccc3c4c(ccc(c24)C(=O)N1O)CC3	89.2 µM

Same assay, conditions: recombinant hM18AAP, H-Glu-NHMec fluorogenic cleavage; at 50 µM (top of the series)

inhibition	SMILES
inactive	O=c1ccc2cc(O)c(O)cc2o1
inactive	Oc1ccc(CCNc2c3c(nc4ccccc24)CCCC3)cc1O

More lines, now with the values behind:

SMILES	inhibition
COc1ccc(CCNc2ccnc3ccccc23)cc1OC	inactive
O=C(O)CCCNc1c2ccccc2nc2ccccc12	inactive
O=C(O)CCCCNc1c2ccccc2nc2ccccc12	inactive

Same assay, conditions: recombinant hM18AAP, H-Glu-NHMec fluorogenic cleavage; at 100 µM (top of the series)

inhibition	SMILES
inactive	COc1ccc(-c2nc(-c3ccccc3)c(-c3ccccc3)[nH]2)cc1OC
inactive	CN(CCc1ccc(O)c(O)c1)c1ccncc1
inactive	Oc1ccc(CCNc2c3ccccc3nc3ccccc23)cc1
inactive	Oc1ccc(CCN2CCc3ccccc3C2)cc1O
inactive	COc1ccc(-c2csc(-c3ccccc3OC)n2)cc1OC
inactive	O=c1cc(CN2CCN(Cc3ccccc3)CC2)c2ccc(O)c(O)c2o1
inactive	Oc1ccc(CCNC2CCN(Cc3ccccc3)CC2)cc1O
inactive	Oc1ccc(CCCNc2c3ccccc3nc3ccccc23)cc1O
inactive	COc1ccc(-c2csc(-c3ccccc3)n2)cc1OC
inactive	COc1cccc(-c2nc(-c3ccc(OC)c(OC)c3)cs2)c1
inactive	COc1ccc(CNc2c3ccccc3nc3ccccc23)cc1OC

More lines, now with the values behind:

SMILES	inhibition
COc1ccc(CCCNc2c3ccccc3nc3ccccc23)cc1OC	inactive
CCC(C)C(=O)Nc1ccccc1N (centres undefined)	inactive
O=C(c1ccco1)N1CCN(Cc2cc(=O)c(O)co2)CC1	inactive
Cc1c(O)c(=O)ccn1CCNc1c2ccccc2nc2ccccc12	inactive
COc1ccc(CCN(C)c2ccncc2)cc1OC	inactive
COc1ccc(CCN(C)CCc2ccccc2)cc1OC	inactive
CCC(C)C(=O)Nc1ccccc1O (centres undefined)	inactive
COc1ccc(CCNC2CCN(C)CC2)cc1OC	inactive
O=c1cc(CO)oc(CN2CCCCC2)c1O	inactive
COc1ccc(CCN2CCc3ccccc3C2)cc1OC	inactive
COc1ccc(CCC(=O)O)cc1OC	inactive
COc1ccc(CCN2CCN(C)CC2)cc1OC	inactive
COc1ccc(CCNc2c3ccccc3nc3ccccc23)cc1OC	inactive
Cc1c(OCc2ccccc2)c(=O)ccn1CCNc1c2ccccc2nc2ccccc12	inactive
COc1ccc(CCNc2c3c(nc4ccccc24)CCCC3)cc1OC	inactive
COc1ccc(CCN(C)c2ccnc3ccccc23)cc1OC	inactive
COc1ccc(CCNc2ccncc2)cc1OC	inactive
COc1ccc(CCNC2CCN(Cc3ccccc3)CC2)cc1OC	inactive
NCCNc1c2ccccc2nc2ccccc12	inactive
NCc1cc2c3c(c(=O)oc2c(O)c1O)CCC3	inactive
COc1ccc(CCNc2ccc3ccccc3c2)cc1OC	inactive
COc1cccc(CCNc2c3ccccc3nc3ccccc23)c1	inactive
COc1ccc(CCNc2cncc3ccccc23)cc1OC	inactive
COc1ccc(CCNc2cccc3ccccc23)cc1OC	inactive
COc1ccc(CC(=O)O)cc1OC	inactive
O=C(c1ccco1)N1CCN(Cc2cc(=O)c(O)c[nH]2)CC1	inactive
